In data set [1] the test system is Mus musculus. In words: Inhibition of Stat5 phosphorylation at Y694 in tumor of human MV4-11 cells xenografted CrTacNCr-Fox1(nu) athymic mouse at 50 to 100 mg/kg, po bid for 4 days measured after 2 hrs post final dose. The class given is functional, organism-based. The gist of the method: (§1)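 MV4-11 xenograft-bearing athymic mice dosed orally at 50 or 100 mg/kg twice daily for 4 days, starting 17 days after implantation. Tumors harvested 2 h after the final dose. Western blotting for phospho-histone H3 (S10) and phospho-Stat5 (Y694), with total histone H3, total Stat5 and GAPDH as loading controls.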

Data set [2] can be described thus: Oral bioavailability in Sprague-Dawley rat at 5 mg/kg. The format is ADME, organism-based. Particulars: in vivo. The gist of the method:
(§2)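 Female Sprague-Dawley rats, 5 mg/kg. Oral vehicle 10% DMSO, 5% Tween 80, 20% PEG400 in water; iv vehicle 10% DMSO, 5% Tween 20, 85% saline, 0.3% 1 M HCl. Serial tail-vein plasma at 15, 30 min and 2, 4, 6, 24 h. Methanol precipitation with olomoucine internal standard, then LC-MS (C18 BEH, positive ESI MRM).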

The test system of data set [3] is MV4-11. Put plainly: Antitumor activity against human MV4-11 cells xenografted in po dosed CrTacNCr-Fox1(nu) athymic mouse assessed as tumor growth inhibition administered 10 days post implantation twice daily for 7 days. The class given is functional, organism-based. The essentials: (§3)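 Female adult athymic nude mice implanted subcutaneously with 10^7 FLT3-ITD-positive MV4-11 cells; treatment started 10 days after implantation, once mean tumor volume was at least 100 mm^3. Oral dosing at 50 or 100 mg/kg (n = 5 per group), twice daily for 7 days, then once daily for a further 4 days. Vehicle: 10% DMSO, 20% PEG 400, 5% Tween 80, 65% water. Tumor volume followed to day 60.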
(A xenograft is tissue or cells of one species grown in another, often human tumour cells in immunodeficient mice.)

A short description of data set [4]: Clearance in Balb/C mouse at 5 mg/kg, iv. The class given is ADME, organism-based. More on the design: dose 5 mg/kg, route intravenous. Particulars: in vivo. The gist of the method:
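Female Balb/C mice given a single 5 mg kg^-1 iv dose in 10% DMSO, 5% Tween 20 in saline. Mice sacrificed at 5, 15, 30 min and 1, 2, 4, 6, 24 h. Plasma from cardiac blood, methanol protein precipitation with olomoucine internal standard, LC–MS (positive ESI MRM). Clearance given in L/h.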

Data set [5] in a line: Half life in Balb/C mouse at 5 mg/kg, iv. The format is ADME, organism-based. More on the design: dose 5 mg/kg, route intravenous. Particulars: in vivo. The essentials: (§4)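 Female Balb/C mice given 5 mg/kg po or iv in 10% DMSO, 5% Tween 20 in saline. Killed at 5, 15, 30 min and 1, 2, 4, 6, 24 h; plasma from cardiac blood. Methanol protein precipitation with olomoucine internal standard, then LC-MS (reverse-phase C18, positive ESI MRM).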

Data set [6] in a line: Clearance in Sprague-Dawley rat at 5 mg/kg, iv. The class given is ADME, organism-based. More on the design: dose 5 mg/kg, route intravenous. As to conditions: in vivo. The gist of the method: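 Female Sprague–Dawley rats given 5 mg/kg iv in 10% DMSO, 5% Tween 20, 85% saline, 0.3% 1 M HCl. Serial tail vein bleeds at 15 and 30 min and 2, 4, 6, 24 h; plasma protein-precipitated with methanol with olomoucine internal standard; drug quantified by LC–MS (positive ESI MRM). Clearance given as L/h and mL/min/kg.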

Data set [7] relates to MV4-11. Put plainly: Antitumor activity against human MV4-11 cells xenografted in CrTacNCr-Fox1(nu) athymic mouse assessed as tumor growth inhibition at 50 mg/kg, po bid administered 10 days post implantation daily for 7 days measured after 11 days. The class given is functional. More on the design: scale not given: the % may be the effect or the level left. The gist of the method: (§5)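 Female adult CrTacNcr-Fox1(nu) athymic mice, s.c. 10^7 FLT3-ITD-positive MV4-11 cells; treatment began at 10 days (mean tumor volume at least 100 mm^3). Oral 50 or 100 mg/kg in 10% DMSO, 20% PEG 400, 5% Tween 80, 65% water, or vehicle alone; n = 5 per group. Dosed twice daily for 7 days, then once daily for 4 days; study ended day 60.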

Data set [8] concerns MV4-11. Put plainly: Antitumor activity against human MV4-11 cells xenografted in CrTacNCr-Fox1(nu) athymic mouse assessed as reduction in tumor relapse at 50 to 100 mg/kg, po bid administered 10 days post implantation daily for 7 days measured after 60 days. The class given is functional. More on the design: scale not given: the % may be the effect or the level left. Particulars: dose mg/kg 50-100. The gist of the method: as §5

Data set [9] is described as follows: Oral bioavailability in Balb/C mouse at 5 mg/kg. As to conditions: in vivo. The format is ADME, organism-based. The essentials: as §4
Data set [10] has as its system MV4-11. In words: Antitumor activity against human MV4-11 cells xenografted in CrTacNCr-Fox1(nu) athymic mouse assessed as tumor growth inhibition at 100 mg/kg, po bid administered 10 days post implantation daily for 7 days measured after 11 days. Further details: dose 100 mg/kg. The class given is functional, organism-based. The essentials:
as §3

A further data set concerns Caco-2. Put plainly: Permeability across human Caco2 cells. The class given is ADME, cell-based. A general note: Passage across Caco-2 layers is used to estimate intestinal permeability.
In data set [11] the target is Voltage-gated inwardly rectifying potassium channel KCNH2 (Homo sapiens, UniProt Q12809). In words: Inhibition of human ERG by whole-cell voltage clamping. The essentials: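 hERG tail current measured by whole-cell voltage clamp (Cyprotex) to obtain an IC50. Single-point screens were a separate high-throughput cell-based electrophysiology assay at 10 μM, with 0.3% DMSO vehicle and 1 μM cisapride as controls.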
Chain of Voltage-gated inwardly rectifying potassium channel KCNH2 (Q12809 whole entry): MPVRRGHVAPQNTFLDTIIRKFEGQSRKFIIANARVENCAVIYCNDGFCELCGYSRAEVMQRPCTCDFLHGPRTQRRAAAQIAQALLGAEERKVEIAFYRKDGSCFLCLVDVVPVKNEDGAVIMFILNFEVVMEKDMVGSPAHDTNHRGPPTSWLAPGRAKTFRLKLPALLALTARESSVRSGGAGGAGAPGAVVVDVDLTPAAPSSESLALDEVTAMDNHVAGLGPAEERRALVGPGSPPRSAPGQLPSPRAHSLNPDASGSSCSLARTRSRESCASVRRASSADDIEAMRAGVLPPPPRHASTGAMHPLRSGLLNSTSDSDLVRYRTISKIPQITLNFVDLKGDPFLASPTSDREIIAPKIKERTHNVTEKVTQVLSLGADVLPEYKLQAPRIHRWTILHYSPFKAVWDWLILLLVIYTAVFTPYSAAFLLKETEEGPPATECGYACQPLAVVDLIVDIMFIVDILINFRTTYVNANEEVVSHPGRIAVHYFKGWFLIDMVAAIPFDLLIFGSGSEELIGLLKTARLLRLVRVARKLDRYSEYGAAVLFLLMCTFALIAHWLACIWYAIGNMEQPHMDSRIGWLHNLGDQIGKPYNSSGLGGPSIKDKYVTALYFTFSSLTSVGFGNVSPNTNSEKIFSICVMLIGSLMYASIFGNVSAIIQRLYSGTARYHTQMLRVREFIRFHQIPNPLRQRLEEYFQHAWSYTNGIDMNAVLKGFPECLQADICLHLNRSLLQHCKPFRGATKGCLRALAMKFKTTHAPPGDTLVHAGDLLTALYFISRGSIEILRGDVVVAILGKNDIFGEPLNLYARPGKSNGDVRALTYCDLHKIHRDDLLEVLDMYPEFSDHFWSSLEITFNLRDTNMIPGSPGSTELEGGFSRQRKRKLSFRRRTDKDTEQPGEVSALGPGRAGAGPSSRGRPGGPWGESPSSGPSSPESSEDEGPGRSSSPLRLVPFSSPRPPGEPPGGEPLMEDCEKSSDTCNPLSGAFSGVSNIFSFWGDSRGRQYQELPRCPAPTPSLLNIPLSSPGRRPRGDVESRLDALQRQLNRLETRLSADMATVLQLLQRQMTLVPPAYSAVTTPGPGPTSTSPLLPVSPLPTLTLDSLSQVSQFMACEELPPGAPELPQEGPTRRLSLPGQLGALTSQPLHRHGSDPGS

The target in data set [12] is Platelet-derived growth factor receptor beta (Homo sapiens) (UniProt P09619). Put plainly: Inhibition of PDGFRB at 1 uM. The essentials: (§6)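 KINOMEScan competition-binding panel of 442 kinases (386 nonmutant) tested at 1 μM. Binding is read as percent of control ligand competition; <10% of control counts as a hit for the S(10) score.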
Chain of Platelet-derived growth factor receptor beta (Homo sapiens) (P09619 whole entry): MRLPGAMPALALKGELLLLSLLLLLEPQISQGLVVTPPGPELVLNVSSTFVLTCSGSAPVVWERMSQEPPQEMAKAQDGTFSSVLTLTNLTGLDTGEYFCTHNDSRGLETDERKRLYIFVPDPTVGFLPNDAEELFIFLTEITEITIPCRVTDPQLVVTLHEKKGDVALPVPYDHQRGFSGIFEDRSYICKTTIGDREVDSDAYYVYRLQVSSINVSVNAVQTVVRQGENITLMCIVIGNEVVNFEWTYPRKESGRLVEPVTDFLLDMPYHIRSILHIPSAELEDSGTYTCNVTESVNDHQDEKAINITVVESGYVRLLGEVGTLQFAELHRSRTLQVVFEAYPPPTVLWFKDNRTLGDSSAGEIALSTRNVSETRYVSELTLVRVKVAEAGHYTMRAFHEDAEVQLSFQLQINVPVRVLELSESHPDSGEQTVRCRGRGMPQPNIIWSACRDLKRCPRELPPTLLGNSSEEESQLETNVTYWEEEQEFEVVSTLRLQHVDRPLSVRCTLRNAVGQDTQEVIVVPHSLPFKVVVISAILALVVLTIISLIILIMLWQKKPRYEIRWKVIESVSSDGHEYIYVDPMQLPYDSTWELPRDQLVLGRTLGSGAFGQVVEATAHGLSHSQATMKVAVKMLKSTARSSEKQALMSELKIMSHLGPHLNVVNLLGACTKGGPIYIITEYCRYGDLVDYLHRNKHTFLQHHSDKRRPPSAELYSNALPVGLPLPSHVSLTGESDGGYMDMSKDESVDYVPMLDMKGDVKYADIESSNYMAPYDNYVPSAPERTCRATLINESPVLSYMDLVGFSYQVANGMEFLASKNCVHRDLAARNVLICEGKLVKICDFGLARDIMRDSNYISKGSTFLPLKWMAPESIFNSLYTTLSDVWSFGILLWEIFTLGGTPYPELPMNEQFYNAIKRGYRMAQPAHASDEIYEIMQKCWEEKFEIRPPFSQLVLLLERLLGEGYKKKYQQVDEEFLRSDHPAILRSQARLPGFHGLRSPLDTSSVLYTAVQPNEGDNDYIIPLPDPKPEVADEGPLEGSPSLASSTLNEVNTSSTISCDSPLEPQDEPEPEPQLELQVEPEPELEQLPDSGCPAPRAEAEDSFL
In data set [13] the test system is Mus musculus. In words: Inhibition of Histone H3 phosphorylation in tumor of human MV4-11 cells xenografted CrTacNCr-Fox1(nu) athymic mouse at 50 to 100 mg/kg, po bid for 4 days measured after 2 hrs post final dose. The format is functional, organism-based. The essentials:
as §1

In data set [14] the test system is Mus musculus. Put plainly: Toxicity in CrTacNCr-Fox1(nu) athymic mouse assessed as adverse condition at 50 to 100 mg/kg, po administered 10 days post implantation daily for 7 days. Particulars: in vivo. The format is organism-based. Further details: dose 50-100 mg/kg, route oral.
The nature of data set [15]: AUC (infinity) in Balb/C mouse at 5 mg/kg, iv. The format is ADME, organism-based. More on the design: time infinity, dose 5 mg/kg, route intravenous. As to conditions: plasma. The gist of the method: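 Female Balb/C mice dosed iv at 5 mg/kg in 10% DMSO, 5% Tween 20 in saline. Mice killed at 5, 15, 30 min and 1, 2, 4, 6, 24 h. Plasma from cardiac blood was methanol-precipitated with olomoucine internal standard, then analysed by LC–MS (positive ESI MRM).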

The next data set addresses Cytochrome P450 3A4 (Homo sapiens, UniProt P08684). Put plainly: Inhibition of human liver microsome CYP3A4 by LC-MS-MS analysis. The format is ADME. The essentials:
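Pooled human liver microsomes (50 donors) at 0.5 mg/mL protein, 10 min incubation; metabolite detected by LC-MS/MS with positive ESI.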

Data set [16] can be described thus: Metabolic stability in human liver microsomes assessed as parent compound metabolism after 30 mins by LC-MS analysis. Particulars: read-out: Drug metabolism. The format is ADME, Microsome. The gist of the method: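 Test compound at 10 μM with pooled mixed-gender human liver microsomes (1 mg/mL protein), NADPH 1 mM, UDPGA 2.5 mM and MgCl2 3 mM in 10 mM PBS at 37 °C for 0 and 30 min. Controls omit NADPH/UDPGA. Compound remaining measured by LC–MS; reported as percent of parent metabolized at 30 min.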

Data set [17] in a line: Half life in Sprague-Dawley rat at 5 mg/kg, iv. The class given is ADME, organism-based. More on the design: dose 5 mg/kg, route intravenous. As to conditions: in vivo. The essentials:
as §2

Data set [18] has as its target Proto-oncogene tyrosine-protein kinase receptor Ret (Homo sapiens) (UniProt P07949). In words: Inhibition of RET at 1 uM. The gist of the method:
as §6

Active and inactive are the calls of the source. The calls are words filed in the database; no cut-off is given here.

Chain of Proto-oncogene tyrosine-protein kinase receptor Ret (Homo sapiens) (P07949 whole entry): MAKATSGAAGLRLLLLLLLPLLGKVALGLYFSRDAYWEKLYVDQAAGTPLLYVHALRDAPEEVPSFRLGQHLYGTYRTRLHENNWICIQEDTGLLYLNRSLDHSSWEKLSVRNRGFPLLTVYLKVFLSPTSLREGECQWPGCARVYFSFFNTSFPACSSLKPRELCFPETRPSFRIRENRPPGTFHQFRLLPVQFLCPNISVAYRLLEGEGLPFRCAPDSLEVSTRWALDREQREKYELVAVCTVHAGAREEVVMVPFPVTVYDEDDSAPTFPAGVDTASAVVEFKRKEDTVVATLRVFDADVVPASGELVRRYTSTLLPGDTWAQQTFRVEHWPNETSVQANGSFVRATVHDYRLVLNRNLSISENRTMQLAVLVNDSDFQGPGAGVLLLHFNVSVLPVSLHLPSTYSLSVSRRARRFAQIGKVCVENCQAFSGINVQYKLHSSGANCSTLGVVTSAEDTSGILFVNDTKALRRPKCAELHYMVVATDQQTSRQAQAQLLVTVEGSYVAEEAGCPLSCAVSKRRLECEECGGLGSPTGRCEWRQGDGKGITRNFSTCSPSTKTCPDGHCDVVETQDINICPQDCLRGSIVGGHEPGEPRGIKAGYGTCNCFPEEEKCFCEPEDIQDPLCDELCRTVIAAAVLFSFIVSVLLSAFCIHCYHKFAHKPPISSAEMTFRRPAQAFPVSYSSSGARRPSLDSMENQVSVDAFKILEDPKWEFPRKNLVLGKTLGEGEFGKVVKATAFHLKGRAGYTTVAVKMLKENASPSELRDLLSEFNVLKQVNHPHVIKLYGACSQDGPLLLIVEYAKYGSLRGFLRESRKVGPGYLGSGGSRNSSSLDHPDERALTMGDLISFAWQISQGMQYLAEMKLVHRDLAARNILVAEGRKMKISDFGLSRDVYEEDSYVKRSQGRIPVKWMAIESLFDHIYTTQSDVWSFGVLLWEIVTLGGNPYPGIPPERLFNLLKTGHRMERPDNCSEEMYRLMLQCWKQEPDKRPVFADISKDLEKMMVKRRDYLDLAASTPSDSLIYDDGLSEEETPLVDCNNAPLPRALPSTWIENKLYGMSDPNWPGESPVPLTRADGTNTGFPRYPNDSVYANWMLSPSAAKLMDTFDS
Chain of Cytochrome P450 3A4 (P08684 whole entry): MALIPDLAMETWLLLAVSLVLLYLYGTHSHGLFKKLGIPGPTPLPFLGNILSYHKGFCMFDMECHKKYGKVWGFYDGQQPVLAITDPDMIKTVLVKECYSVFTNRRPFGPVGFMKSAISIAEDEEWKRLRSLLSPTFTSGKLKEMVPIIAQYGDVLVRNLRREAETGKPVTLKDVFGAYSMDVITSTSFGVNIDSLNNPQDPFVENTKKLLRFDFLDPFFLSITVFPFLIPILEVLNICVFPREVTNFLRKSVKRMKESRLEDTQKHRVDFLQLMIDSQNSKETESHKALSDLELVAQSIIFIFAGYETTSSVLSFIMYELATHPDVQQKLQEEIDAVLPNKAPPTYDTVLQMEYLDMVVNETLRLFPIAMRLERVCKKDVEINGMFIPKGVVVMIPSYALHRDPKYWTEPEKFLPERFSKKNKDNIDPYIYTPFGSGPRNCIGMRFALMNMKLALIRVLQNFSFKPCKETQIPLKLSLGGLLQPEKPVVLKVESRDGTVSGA

Consider `Cc1nn(C)cc1-c1nc2c(N3CCN(Cc4ccc(Cl)cc4)CC3)c(Cl)cnc2[nH]1` [MOBINITINIB], for which the inhibition result with Mus musculus [1] and in the data set on Mus musculus [13] was “Active” in each case. Besides, the bioavailability in data set [2] stood at 79%; in [9], 100%. In the data set on MV4-11 [3], the TGI result is “Dose-dependent effect”. The clearance in data set [4] was 0.967 mL/min; in data set [6], 0.95 mL/min. Moreover, the half-life is 0.84 h in data set [5] and 4.62 h in [17]. The values for the Activity in the data set on MV4-11 [7], in the data set on MV4-11 [8] and with Mus musculus [14] were 42%, 60% and “Non-toxic”, respectively. For the same compound, in the data set on MV4-11 [10], the outcome was Active. Also, in the data set with Caco-2, the permeability worked out at 18.6 ×10⁻⁶ cm/s. For the same compound, the IC50 in [11] was above 25 µM; at Cytochrome P450 3A4 it was above 10 µM. Further, the inhibition in data set [12] came out at 4%; in data set [18], 1.8%. This compound also displayed an AUC(0-inf) in [15] of 3.75 µM·h. Moreover, the metabolised at 0.5 h in [16] worked out at 10%.

Usually inhibition stands for the relative decrease from the control value, in per cent. By bioavailability is commonly meant dose-corrected exposure relative to a reference, in per cent. As usually defined, the clearance is the rate of elimination divided by the concentration. A word on the half-life: it is the time in which the quantity being followed falls by half. What is called IC50 is the concentration that inhibits the measured activity by half. One may read the AUC(0-inf) as the area under the concentration-time curve extrapolated to infinity.

For the origin of these results see ChEMBL document CHEMBL2203264, “Optimization of imidazo[4,5-b]pyridine-based kinase inhibitors: identification of a dual FLT3/Aurora kinase inhibitor as an orally bioavailable preclinical development candidate for the treatment of acute myeloid leukemia” (J Med Chem, 2012).
